Assay results reported in PMC11904481 (ESMO Open, 2025).

Tested on: patients with locally advanced unresectable or metastatic, relapsed and/or refractory nonhematological malignancies
Assay: Phase I safety: adverse events
Assay type: in vivo, human
How it was run: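 Adverse events were graded by NCI CTCAE v4.03 across three i.v. schedules of the test compound (0.45-11.3 mg/kg; weekly per 28-day cycle, or days 1, 4, 8 ±11, 15 per 21-day cycle). Special-interest events covered retinal dysfunction symptoms and documented retinal disorders. Clustered signs were grouped as 'infusion reaction'. QTc was calculated with the Fridericia correction.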

[1] = schedule 3 cohort 5, 11.3 mg/kg
[2] = schedule 3 cohort 6, 11.3 mg/kg
[3] = schedules 1/2 cohort 1, 0.45 mg/kg

O=C1Nc2cc3[nH]nc(-c4ccncc4)c3cc2CN1Cc1ccccc1 [KO-947]
AESI: Photopsia (schedule 3 cohort 4, 7.2 mg/kg): 1 (33) n (%)
AESI: Retinal detachment (schedule 3 cohort 4, 7.2 mg/kg): 1 (33) n (%)
AESI: Subretinal fluid (schedule 3 cohort 4, 7.2 mg/kg): 0 n (%)
AESI: Total number of AEs (schedule 3 cohort 4, 7.2 mg/kg): 14 n
AESI: Vitreous floaters (schedule 3 cohort 4, 7.2 mg/kg): 0 n (%)
Patients with ≥1 treatment-related TEAE (schedule 3 cohort 4, 7.2 mg/kg): 3 (100) n (%)
Total number of treatment-related TEAEs (schedule 3 cohort 4, 7.2 mg/kg): 38 n
Treatment-related TEAE: Blurred vision (schedule 3 cohort 4, 7.2 mg/kg): 1 (33) n (%)
Treatment-related TEAE: Dermatitis acneiform (schedule 3 cohort 4, 7.2 mg/kg): 1 (33) n (%)
Treatment-related TEAE: Diarrhea (schedule 3 cohort 4, 7.2 mg/kg): 2 (67) n (%)
Treatment-related TEAE: Dyspepsia (schedule 3 cohort 4, 7.2 mg/kg): 1 (33) n (%)
Treatment-related TEAE: Infusion-related reaction (schedule 3 cohort 4, 7.2 mg/kg): 1 (33) n (%)
Treatment-related TEAE: Macular edema (schedule 3 cohort 4, 7.2 mg/kg): 1 (33) n (%)
Treatment-related TEAE: Photopsia (schedule 3 cohort 4, 7.2 mg/kg): 1 (33) n (%)
Treatment-related TEAE: QTc prolongation (schedule 3 cohort 4, 7.2 mg/kg): 0 n (%)
Treatment-related TEAE: Retinal detachment (schedule 3 cohort 4, 7.2 mg/kg): 1 (33) n (%)
Treatment-related TEAE: Subretinal fluid (schedule 3 cohort 4, 7.2 mg/kg): 0 n (%)
Treatment-related TEAE: Vitreous floaters (schedule 3 cohort 4, 7.2 mg/kg): 0 n (%)
AESI: Blurred vision [1]: 4 (67) n (%)
AESI: Detachment of retinal pigment epithelium [1]: 1 (17) n (%)
AESI: Eye disorders [1]: 6 (100) n (%)
AESI: Macular edema [1]: 2 (33) n (%)
AESI: Patients with ≥1 AE [1]: 6 (100) n (%)
AESI: Photopsia [1]: 1 (17) n (%)
AESI: Retinal detachment [1]: 1 (17) n (%)
AESI: Subretinal fluid [1]: 1 (17) n (%)
AESI: Total number of AEs [1]: 16 n
AESI: Vitreous floaters [1]: 1 (17) n (%)
Patients with ≥1 treatment-related TEAE [1]: 6 (100) n (%)
Total number of treatment-related TEAEs [1]: 50 n
Treatment-related TEAE: Blurred vision [1]: 4 (67) n (%)
Treatment-related TEAE: Dermatitis acneiform [1]: 4 (67) n (%)
Treatment-related TEAE: Diarrhea [1]: 2 (33) n (%)
Treatment-related TEAE: Dyspepsia [1]: 1 (17) n (%)
Treatment-related TEAE: Infusion-related reaction [1]: 2 (33) n (%)
Treatment-related TEAE: Macular edema [1]: 2 (33) n (%)
Treatment-related TEAE: Photopsia [1]: 1 (17) n (%)
Treatment-related TEAE: QTc prolongation [1]: 1 (17) n (%)
Treatment-related TEAE: Retinal detachment [1]: 1 (17) n (%)
Treatment-related TEAE: Subretinal fluid [1]: 1 (17) n (%)
Treatment-related TEAE: Vitreous floaters [1]: 1 (17) n (%)
AESI: Blurred vision [2]: 1 (33) n (%)
AESI: Detachment of retinal pigment epithelium [2]: 1 (33) n (%)
AESI: Eye disorders [2]: 2 (67) n (%)
AESI: Macular edema [2]: 0 n (%)
AESI: Patients with ≥1 AE [2]: 2 (67) n (%)
AESI: Photopsia [2]: 1 (33) n (%)
AESI: Retinal detachment [2]: 0 n (%)
AESI: Subretinal fluid [2]: 1 (33) n (%)
AESI: Total number of AEs [2]: 3 n
AESI: Vitreous floaters [2]: 0 n (%)
Patients with ≥1 treatment-related TEAE [2]: 3 (100) n (%)
Total number of treatment-related TEAEs [2]: 9 n
Treatment-related TEAE: Blurred vision [2]: 1 (33) n (%)
Treatment-related TEAE: Dermatitis acneiform [2]: 1 (33) n (%)
Treatment-related TEAE: Diarrhea [2]: 0 n (%)
Treatment-related TEAE: Dyspepsia [2]: 0 n (%)
Treatment-related TEAE: Infusion-related reaction [2]: 1 (33) n (%)
Treatment-related TEAE: Macular edema [2]: 0 n (%)
Treatment-related TEAE: Photopsia [2]: 1 (33) n (%)
Treatment-related TEAE: QTc prolongation [2]: 2 (67) n (%)
Treatment-related TEAE: Retinal detachment [2]: 0 n (%)
Treatment-related TEAE: Subretinal fluid [2]: 1 (33) n (%)
Treatment-related TEAE: Vitreous floaters [2]: 0 n (%)
AESI: Blurred vision (schedule 3 total N = 27): 9 (33) n (%)
AESI: Eye disorders (schedule 3 total N = 27): 22 (82) n (%)
AESI: Macular edema (schedule 3 total N = 27): 4 (15) n (%)
AESI: Patients with ≥1 AE (schedule 3 total N = 27): 22 (82) n (%)
AESI: Photopsia (schedule 3 total N = 27): 4 (15) n (%)
AESI: Retinal detachment (schedule 3 total N = 27): 4 (15) n (%)
AESI: Subretinal fluid (schedule 3 total N = 27): 6 (22) n (%)
AESI: Total number of AEs (schedule 3 total N = 27): 50 n
AESI: Vitreous floaters (schedule 3 total N = 27): 3 (11) n (%)
Patients with ≥1 treatment-related TEAE (schedule 3 total N = 27): 25 (93) n (%)
Total number of treatment-related TEAEs (schedule 3 total N = 27): 136 n
Treatment-related TEAE: Blurred vision (schedule 3 total N = 27): 9 (33) n (%)
Treatment-related TEAE: Dermatitis acneiform (schedule 3 total N = 27): 6 (22) n (%)
Treatment-related TEAE: Diarrhea (schedule 3 total N = 27): 6 (22) n (%)
Treatment-related TEAE: Dyspepsia (schedule 3 total N = 27): 3 (11) n (%)
Treatment-related TEAE: Infusion-related reaction (schedule 3 total N = 27): 6 (22) n (%)
Treatment-related TEAE: Macular edema (schedule 3 total N = 27): 4 (15) n (%)
Treatment-related TEAE: Photopsia (schedule 3 total N = 27): 4 (15) n (%)
Treatment-related TEAE: QTc prolongation (schedule 3 total N = 27): 3 (11) n (%)
Treatment-related TEAE: Retinal detachment (schedule 3 total N = 27): 4 (15) n (%)
Treatment-related TEAE: Subretinal fluid (schedule 3 total N = 27): 6 (22) n (%)
Treatment-related TEAE: Vitreous floaters (schedule 3 total N = 27): 3 (11) n (%)
AESI: Blurred vision [3]: 0 n (%)
AESI: Eye disorders [3]: 0 n (%)
AESI: Macular edema [3]: 0 n (%)
AESI: Retinal edema [3]: 0 n (%)
AESI: Subretinal fluid [3]: 0 n (%)
AESI: Vitreous floaters [3]: 0 n (%)
Patients with ≥1 AESI [3]: 0 n (%)
Patients with ≥1 treatment-related TEAE [3]: 1 (100) n (%)
